Activity calls are given as the source filed them. No cut-off for these calls is given here.
Experiments:
Conditions in all cases: Sus scrofa
Artery [1] = assay: Vasorelaxant activity in pig endothelium-intact coronary artery assessed as inhibition of U46619-induced contraction; assay type: functional
Method in brief: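 Endothelium-intact porcine coronary rings at 2 g resting tension in Krebs-Henseleit, 37 °C, gassed with 95% O2/5% CO2. Rings were discarded if the mean KCl 30 mM contraction was under 4 g or bradykinin relaxation under 40%. PVP K30-complexed sample was given for 30 min. Cumulative U46619 was then added (0.1 nM to 1 µM). ED50 and Emax use % of the mean KCl 30 mM contraction; n = 8, separate hearts.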

Artery [2] = assay: Vasorelaxant activity in pig endothelium-intact coronary artery assessed as inhibition of U46619-induced contraction at 50 ug/ml; assay type: functional, tissue-based
Method in brief: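 Porcine coronary rings with endothelium in Krebs-Henseleit solution at 37 °C, gassed with 95% O2/5% CO2, held at 2 g resting tension and equilibrated 100 min. Each ring was contracted twice with KCl 30 mM and relaxed with bradykinin 1 µM. Test material as a PVP complex was given for 30 min, then cumulative U46619 0.1 nM–1 µM. Contraction was expressed as % of the mean KCl response, giving ED50 and Emax; n=8.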

Artery [3] = assay: Vasorelaxant activity in pig endothelium-intact coronary artery assessed as reversible inhibition of U46619-induced contraction at 1 uM; assay type: functional, tissue-based
Artery [4] = assay: Vasorelaxant activity in pig endothelium-denuded coronary artery assessed as inhibition of U46619-induced contraction at 15 ug/ml; assay type: functional, tissue-based
Method in brief: (§1)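 Endothelium-removed porcine coronary rings at 2 g resting tension in Krebs-Henseleit, 37 °C, 95% O2/5% CO2. Each ring was primed twice with KCl 30 mM and relaxed with bradykinin 1 µM. Test material, as a PVP K30 complex, was given for 30 min. Stepwise contractions were then made with 5-HT (10 nM to 10 µM), U46619 (0.1 nM to 1 µM) or KCl (10-70 mM). Tension is % of the mean of the two KCl 30 mM contractions; n = 7-11.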

Artery [5] = assay: Vasorelaxant activity in pig endothelium-denuded coronary artery assessed as inhibition of 5-hydroxytryptamine-induced contraction at 15 ug/ml; assay type: functional, tissue-based; method in brief: as §1
Artery [6] = assay: Vasorelaxant activity in pig endothelium-denuded coronary artery assessed as inhibition of potassium chloride-induced contraction at 50 ug/ml; assay type: functional, tissue-based; method in brief: as §1

C[C@H]1COC2=C1C(=O)C(=O)c1c2ccc2c1CCCC2(C)C [CRYPTOTANSHINONE]
Emax (Artery [1]): 64.9% | Activity (Artery [2]): Active

CC1(C)CCCc2c1ccc1c2C(=O)C(=O)c2c(CO)coc2-1 [PRZEWAQUINONE A]
Emax (Artery [1]): 29.2% | Activity (Artery [3]): Active | Activity (Artery [4]): Active | Activity (Artery [5]): Active | Activity (Artery [6]): Active

Cc1coc2c1C(=O)C(=O)c1c-2ccc2c1CCCC2(C)C [TANSHINONE IIA]
Emax (Artery [1]): 92.9% | Activity (Artery [2]): Active

Reference: ChEMBL document CHEMBL1154124, “Vascular effects of different lipophilic components of "Danshen", a traditional Chinese medicine, in the isolated porcine coronary artery” (2008)
